Bioassay records (PubChem BioAssay)
L major viab = Leishmania major promastigote growth inhibition; Leishmania major promastigotes, resazurin fluorescence viability; inhibition, % at 10 µM; actives 9% (n = 200,000); AID 1063; in the data active means inhibition above about 50%;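 further: promastigotes grown with compound for 44 hours at 28 °C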
MT stabilize HCS = stabilizes microtubules in HeLa cells; HeLa tubulin immunostaining HCS, 24 h; share of cells brighter than vehicle mean+2SD; % tubulin-high responders, % at 10 µM; actives 0.83% (n = 200,000); AID 2205;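 active means plate Z-score above 3 for both tubulin-high and condensed-nucleus cell shares, with cell loss under 80%, at 10 µM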;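 further: anti alpha tubulin signal scored within the nucleus-defined area of each cell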
b-catenin transl = beta-catenin nuclear translocation modulation; HeLa beta-catenin nuclear translocation, immunofluorescence imaging; nuclear translocation activity, % at 5 µM; actives 0.3% (n = 190,000);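 active means nuclear translocation activity above 50% at 5 µM, with a well cell count of 50 or more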;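 further: per-cell ratio of nuclear to cytoplasmic median beta-catenin stain intensity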
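Test system: human HeLa cells, endogenous beta-catenin. Times: 24 h compound exposure, 37°C. Measured by: beta-catenin immunofluorescence imaging with DAPI.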
Ba/F3 V617F tox = reduce viability of Ba/F3 cells dependent on JAK2V617F. Ba/F3 EpoR-JAK2V617F viability, ATP luminescence. inhibition, % at 5.6 µM. actives 1.1% (n = 220,000);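 active means inhibition above the campaign mean plus 3 SD over all tested compounds, cut at about 24% in these data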;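 further: cytokine-independent growth of Ba/F3 cells driven by EpoR plus mutant JAK2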
BaF3 tox = parental Ba/F3 viability inhibition as JAK2V617F counter-screen; AID 1486; actives 1.1% (n = 220,000); inhibition, % at 5.6 µM; CellTiter-Glo ATP luminescence;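 active means inhibition above a per-campaign cutoff, the mean inhibition of all tested compounds plus 3 SD, cut at about 27% in these data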
APP transl inh = APP translation inhibition; SH-SY5Y APP 5'UTR-luciferase reporter, luminescence; inhibition, % at 2 µM; actives 0.82% (n = 190,000); AID 1285;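 active means inhibition above a set limit, derived from the sample mean plus 3 SD, cut at about 45% in these data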
Each line names hits and unclear results; the compound was inactive in the other large screens; ! = a repeat was not active. In the library only some 9.6% were active in any assay of this set; here they are far more common.

O=C(c1cccnc1)N1CCC(Oc2ccc(C(=O)N3CCCC(O)C3)cc2)CC1 (centres undefined)	none
CCOc1ccc(Nc2nc(N3CCCC3)nc(N3CCN(c4ccc(OC)cc4)CC3)n2)cc1	L major viab 54.9
O=C(Nc1ccc(Oc2ccc(NC(=O)c3ccco3)c(NC(=O)c3ccco3)c2)cc1)c1ccco1	L major viab 98.1 (no result: b-catenin transl)
O=C(COC(=O)c1cccc(Br)c1)NCCc1ccc(F)cc1	none (no result: b-catenin transl)
CC1CCCN(CC(O)CN)C1 (centres undefined)	none
Cc1ccc(NC(C)C(=O)N/N=C/c2ccc([N+](=O)[O-])s2)cc1 (centres undefined)	L major viab 100
COC(=O)c1onc(-c2c(Cl)cccc2Cl)c1C(=O)OC	none (no result: L major viab, MT stabilize HCS, APP transl inh)
CN(C)c1ccc(N/C=C/C(=O)C(C)(C)C)cc1	L major viab 54
NS(=O)(=O)c1ccc(CCNC(=O)NC2(C(F)(F)F)Oc3ccccc3O2)cc1	Ba/F3 V617F tox 57, BaF3 tox 39
O=C(Cc1cccc2ccccc12)NCC1CCCO1 (centres undefined)	none
O=C(NCc1ccco1)c1nn2c(C(F)(F)F)cc(-c3cccs3)nc2c1Br	L major viab 100
CCC(=O)NC(c1cccs1)c1ccc2cccnc2c1O (centres undefined)	L major viab 100, Ba/F3 V617F tox 77, BaF3 tox 59, APP transl inh 85
Cc1ccc(-n2cccn2)c(CN2CCCC(C(=O)c3ccc4c(c3)OCO4)C2)c1 (centres undefined)	none
O=[N+]([O-])c1ccc(OCCN2CCNCC2)cc1	L major viab 99
CCOc1cc(CNCc2cccs2)cc(Br)c1OC	none
CCN1CCN(S(=O)(=O)c2ccc3ccccc3c2)CC1	none (no result: b-catenin transl)
COc1cccc(OCC(O)CO)c1 (centres undefined)	none
Cn1ncc2c(O/N=C(\N)c3ccc(C(C)(C)C)cc3)ncnc21	Ba/F3 V617F tox 75, BaF3 tox 36 (no result: L major viab, MT stabilize HCS, APP transl inh)
O=S(=O)(Nc1ccc(O)c(Sc2nc3ccccc3s2)c1)c1ccc(F)cc1	none
COc1ccc(C[C@H]2CN3C(=NC[C@@H]3Cc3ccc(O)cc3)N2CCNC(=O)c2ccc(C)c(Br)c2)cc1	none
CC(NC(=O)CCn1nc(-c2ccc(Cl)cc2)ccc1=O)c1ccccc1 (centres undefined)	none
O=C(N/N=C/c1cc2c(cc1Cl)OCO2)c1ccccn1	none (no result: b-catenin transl)
CCSC1=N/C(=C/c2ccsc2)C(=O)N1c1ccccc1	none
Cc1ccc(C(=O)Nc2cccc(C(=O)NCc3ccccc3)c2)cc1	L major viab 52
Cc1ccc(-n2cnc3cc(NCc4cccs4)ccc32)cc1	none
O=C(CCC(=O)NNC(=O)c1ccccc1[N+](=O)[O-])NCc1ccccc1	none
O=C(Cn1cc(C(F)(F)F)cc(Cl)c1=O)Nc1cc(Cl)cc(Cl)c1	none
O=C(N/N=C\c1cc(Br)cs1)C1COc2ccccc2O1 (centres undefined)	L major viab 53, MT stabilize HCS 43
O=C(C1CCN(CCCc2ccccc2)CC1)N(CCc1ccccc1)Cc1ccccc1	L major viab 91.0
COc1ccc(NC(=O)c2ccc(-c3ccccc3)cc2)cc1NS(=O)(=O)c1ccc(F)cc1	L major viab 91
Cc1cc(C)nc(NC(=NCCc2c[nH]c3ccccc23)NC(=O)Nc2ccccc2)n1	L major viab 72.6
COc1ccc(-c2cn(-c3ccccc3)c3[n+]2CCS3)cc1	L major viab 85!, Ba/F3 V617F tox 76, BaF3 tox 67
COc1ccccc1-c1nnc(NC(=O)c2ccc(S(=O)(=O)N(C)Cc3ccccc3)cc2)o1	L major viab 97.4
CCOc1nc(Nc2ccc(F)cc2)nc(N2CCN(c3ccc(OC)cc3)CC2)n1	L major viab 70.3 (no result: b-catenin transl)
S=C(Nc1cccc2ccccc12)NC1CCCCC1	L major viab 99.2
C=CCNC(=O)c1ccc(Sc2ccc(C)cc2)c([N+](=O)[O-])c1	none
CCOc1ccc(NC(=S)N(CCCN2CCOCC2)Cc2cn(C)c3ccccc23)cc1	L major viab 59.8
CN(c1ccccc1)S(=O)(=O)c1ccc(C(=O)Nc2nnc(-c3ccc(F)cc3)o2)cc1	none (no result: b-catenin transl)
CSc1nc(N(C)NC(=O)c2ccc(Cl)cc2)c2ccccc2n1	MT stabilize HCS 18.9, Ba/F3 V617F tox 79.9, BaF3 tox 78.4, APP transl inh 94.9
COC(=O)C1CN(S(=O)(=O)c2ccccc2)CCN1S(=O)(=O)c1ccccc1 (centres undefined)	none (no result: b-catenin transl)
CC(=O)NC(Cc1cccc(F)c1)C(=O)NC1CCN(C(=O)c2ccc(C)cc2)CC1 (centres undefined)	none
O=C(COC(=O)[C@@H]1CC(O)CN1S(=O)(=O)c1ccc2c(c1)OCCO2)NCc1ccc(F)cc1 (some centres undefined)	none
COC(=O)CCN1CCC(C(N)=O)CC1	none (no result: b-catenin transl)
O=c1cc(N2CCC3(CC2)OCCO3)[nH]c(=O)n1C1CCCCC1	none
COc1ccc2sc(/C=C/c3ccccc3O)[n+](C)c2c1	L major viab 92.4
O=C(Nc1cc(Cl)ccc1Cl)c1ccc(-c2ccccc2)cc1	L major viab 51 (no result: b-catenin transl)
Cc1ccc(OCCCCn2ccnc2)c([N+](=O)[O-])c1	L major viab 96
CCc1nccn1S(=O)(=O)c1ccc(Br)cc1Br	L major viab 89
CC(C)C(OC(=O)CCCC(=O)Nc1nccs1)C(=O)NC1CCCCC1 (centres undefined)	none
CC(C)C1CC(c2ccccc2)(C(CN)CO)CCO1 (centres undefined)	none
Cn1c(NCCCN2CCOCC2)nc2c1c(=O)n(Cc1ccc(Cl)cc1)c(=O)n2C	L major viab 74.1
COCCCNC(=O)COc1ccc(Br)cc1Cl	none (no result: b-catenin transl)
CCOC(=O)c1c(C)c(C(=O)Nc2ccc(N(C)C)cc2)c(C)n1CC	MT stabilize HCS 13.5
CCCCC(c1nnnn1C1CCCC1)N1CCN(C(=O)c2ccco2)CC1 (centres undefined)	L major viab 57.7
O=C(CP(=O)(c1ccccc1)c1ccccc1)Nn1cnnc1	none
Cc1nc2c(-c3ccccc3)c(C)nn2c(C)c1CCC(=O)NC(C)CCc1ccco1 (centres undefined)	L major viab 100.0 (no result: b-catenin transl)
CCC(C)(C)n1nnnc1C(c1cccs1)N1CCCCC1 (centres undefined)	none
Cc1ccc(-c2[nH]nc3c2C(c2cccnc2)C(C#N)=C(N)O3)cc1 (centres undefined)	L major viab 71
O=C(COC(=O)CNC(=O)c1cccc([N+](=O)[O-])c1)NCc1ccco1	none
COc1ccc(-c2oc(NC(=O)CCl)c(C#N)c2-c2ccc(OC)cc2)cc1	L major viab 100.3 (no result: b-catenin transl)
CC(C)(C)C1CCc2[nH]c3ccccc3c(=O)c2C1 (centres undefined)	L major viab 99.6
CCCOc1ccc(C(=O)C(c2ccccc2)N2CCOCC2)cc1 (centres undefined)	none
Cc1cc(N=Nc2ccc(C)c(N=Nc3cc(C)c(N)cc3N)c2)c(N)cc1N	none (no result: L major viab, MT stabilize HCS, APP transl inh)
